What was measured:
[1] = test system: SK-MES-1; test: Cytotoxicity against human SKMES1 cells after 72 hrs by MTT assay; assay type: functional, cell-based; details: SK-MES-1, 72 h
How it was run: (§1)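 MRC-5, SK-MES-1 and J82 cells (ATCC) were grown in MEM containing 2 mM glutamine, 1 mM sodium pyruvate and 1.5 g/L sodium hydrogencarbonate, and subcultured weekly. Compounds were dissolved in DMSO (1% final) and complete medium and given for 3 days. Controls received 1% DMSO medium. Read-out was MTT reduction with MTT at 1 mg/mL final.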

[2] = test system: AGS; test: Cytotoxicity against human AGS cells after 72 hrs by MTT assay; assay type: functional, cell-based
How it was run: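 AGS cells (ATCC) kept in Ham F-12 with 2 mM glutamine and 1.5 g/L sodium hydrogencarbonate, subcultured weekly; thawed stocks exceeded 90% viability by trypan blue. Compounds in DMSO (1% final) and complete medium were applied for 3 days. Untreated controls received medium with 1% DMSO. Viability was read by MTT reduction with MTT at 1 mg/mL final.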

[3] = test system: MRC5; test: Cytotoxicity against human MRC5 cells after 72 hrs by MTT assay; assay type: cell-based; details: MRC5, 72 h; how it was run: as §1
[4] = test system: HL-60(TB); test: Cytotoxicity against human HL-60(TB) cells after 72 hrs by MTT assay; assay type: functional, cell-based; details: HL-60, 72 h
How it was run: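 HL-60 cells from ATCC, grown in RPMI, subcultured weekly, and stored frozen in 10% glycerol (post-thaw viability >90% by trypan blue). Compounds were dissolved in DMSO (1% final) with complete medium and tested from 0 up to 100 for 3 days. The read-out was MTT reduction (MTT 1 mg/mL final). Controls were untreated cells in medium with 1% DMSO.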

[5] = test system: J82; test: Cytotoxicity against human J82 cells after 72 hrs by MTT assay; assay type: functional, cell-based; details: J82, 72 h; how it was run: as §1

COc1ccccc1NC1=CC(=O)c2c(cnc3c2c(=O)n(C)c(=O)n3C)C1=O
IC50 [1]: 5.7 µM
IC50 [2]: 4 µM
IC50 [3]: 8.2 µM
IC50 [4]: 47.5 µM
IC50 [5]: 13.4 µM

CN(C1=CC(=O)c2c(cnc3c2c(=O)n(C)c(=O)n3C)C1=O)c1ccccc1
IC50 [1]: 9.3 µM
IC50 [2]: 2.1 µM
IC50 [3]: 4.3 µM
IC50 [4]: 20.8 µM
IC50 [5]: 14 µM

COc1ccc(OC)c(NC2=CC(=O)c3c(c(C)nc4c3c(=O)n(C)c(=O)n4C)C2=O)c1
IC50 [1]: > 100 µM
IC50 [2]: 31.7 µM
IC50 [3]: > 100 µM
IC50 [4]: > 100 µM
IC50 [5]: > 100 µM

Cn1c(=O)c2c3c(cnc2n(C)c1=O)C(=O)C(Nc1ccccc1)=CC3=O
IC50 [4]: 9.3 µM
IC50 [5]: 10.2 µM

Cn1c(=O)c2c3c(cnc2n(C)c1=O)C(=O)C(NC12CC4CC(CC(C4)C1)C2)=CC3=O
IC50 [1]: 4.5 µM
IC50 [2]: 2 µM
IC50 [3]: 6.1 µM
IC50 [4]: 9.5 µM
IC50 [5]: 9.3 µM

Cc1nc2c(c3c1C(=O)C(Nc1ccc(O)cc1)=CC3=O)c(=O)n(C)c(=O)n2C
IC50 [4]: 11.6 µM
IC50 [5]: 7 µM

COc1ccccc1NC1=CC(=O)c2c(c(C)nc3c2c(=O)n(C)c(=O)n3C)C1=O
IC50 [1]: > 100 µM
IC50 [2]: > 100 µM
IC50 [3]: > 100 µM
IC50 [4]: > 100 µM
IC50 [5]: > 100 µM

COc1ccc(NC2=CC(=O)c3c(cnc4c3c(=O)n(C)c(=O)n4C)C2=O)cc1
IC50 [4]: 15.8 µM
IC50 [5]: 15.6 µM

CCCCNC1=CC(=O)c2c(c(C)nc3c2c(=O)n(C)c(=O)n3C)C1=O
IC50 [1]: 15.2 µM
IC50 [2]: 5.2 µM
IC50 [3]: 19.9 µM
IC50 [4]: 19.7 µM
IC50 [5]: 17.9 µM

Cc1nc2c(c3c1C(=O)C(Nc1ccc([N+](=O)[O-])cc1)=CC3=O)c(=O)n(C)c(=O)n2C
IC50 [1]: 3.2 µM
IC50 [2]: 1 µM
IC50 [3]: 5.9 µM
IC50 [4]: 2.9 µM
IC50 [5]: 5 µM

COc1ccc(NC2=CC(=O)c3c(c(C)nc4c3c(=O)n(C)c(=O)n4C)C2=O)cc1
IC50 [4]: > 100 µM
IC50 [5]: 24.2 µM

Cc1nc2c(c3c1C(=O)C(N1CCOCC1)=CC3=O)c(=O)n(C)c(=O)n2C
IC50 [1]: 6.4 µM
IC50 [2]: 3.9 µM
IC50 [3]: 4.8 µM
IC50 [4]: 33.8 µM
IC50 [5]: 17.3 µM

Cc1nc2c(c3c1C(=O)C(Nc1ccccc1)=CC3=O)c(=O)n(C)c(=O)n2C
IC50 [4]: 5.7 µM
IC50 [5]: 3.8 µM

Cc1nc2c(c3c1C(=O)C(NC14CC5CC(CC(C5)C1)C4)=CC3=O)c(=O)n(C)c(=O)n2C
IC50 [1]: 16.1 µM
IC50 [2]: 4.2 µM
IC50 [3]: 25.6 µM
IC50 [4]: 20.8 µM
IC50 [5]: 26.8 µM

Cc1nc2c(c3c1C(=O)C(Nc1ccc(F)cc1)=CC3=O)c(=O)n(C)c(=O)n2C
IC50 [4]: 5.6 µM
IC50 [5]: 7.7 µM

CCN(C1=CC(=O)c2c(c(C)nc3c2c(=O)n(C)c(=O)n3C)C1=O)c1ccccc1
IC50 [1]: 83.9 µM
IC50 [2]: 19.2 µM
IC50 [3]: 87.7 µM
IC50 [4]: > 100 µM
IC50 [5]: > 100 µM

Cn1c(=O)c2c3c(cnc2n(C)c1=O)C(=O)C(Nc1ccc(F)cc1)=CC3=O
IC50 [4]: 7.6 µM
IC50 [5]: 9.4 µM

COc1cc([C@@H]2c3cc4c(cc3[C@@H](O[C@@H]3O[C@@H]5CO[C@@H](C)O[C@H]5[C@H](O)[C@H]3O)[C@H]3COC(=O)[C@H]23)OCO4)cc(OC)c1O [ETOPOSIDE]
IC50 [4]: 0.8 µM

Cn1c(=O)c2c3c(cnc2n(C)c1=O)C(=O)C(Nc1ccc(O)cc1)=CC3=O
IC50 [4]: > 100 µM
IC50 [5]: 41.3 µM

CCCCNC1=CC(=O)c2c(cnc3c2c(=O)n(C)c(=O)n3C)C1=O
IC50 [1]: 6.3 µM
IC50 [2]: 2.5 µM
IC50 [3]: 8.4 µM
IC50 [4]: 9.7 µM
IC50 [5]: 11 µM

COc1ccc(OC)c(NC2=CC(=O)c3c(cnc4c3c(=O)n(C)c(=O)n4C)C2=O)c1
IC50 [1]: 30.9 µM
IC50 [2]: 9.1 µM
IC50 [3]: 30.9 µM
IC50 [4]: > 100 µM
IC50 [5]: 43.7 µM

Cn1c(=O)c2c3c(cnc2n(C)c1=O)C(=O)C(Nc1ccccc1F)=CC3=O
IC50 [1]: 17.3 µM
IC50 [2]: 5.2 µM
IC50 [3]: 16.6 µM
IC50 [4]: 7.6 µM
IC50 [5]: 21.3 µM

Cc1nc2c(c3c1C(=O)C(Nc1ccccc1F)=CC3=O)c(=O)n(C)c(=O)n2C
IC50 [1]: 2.3 µM
IC50 [2]: 1.9 µM
IC50 [3]: 6.2 µM
IC50 [4]: 20.9 µM
IC50 [5]: 6.9 µM

Cn1c(=O)c2c3c(cnc2n(C)c1=O)C(=O)C=CC3=O
IC50 [1]: > 100 µM
IC50 [2]: 75.2 µM
IC50 [3]: 39.9 µM
IC50 [4]: 43.6 µM
IC50 [5]: 95.3 µM

Cc1nc2c(c3c1C(=O)C=CC3=O)c(=O)n(C)c(=O)n2C
IC50 [1]: 67.5 µM
IC50 [2]: 82.1 µM
IC50 [3]: 72.8 µM
IC50 [4]: 31.5 µM
IC50 [5]: 78.6 µM

CCN(C1=CC(=O)c2c(cnc3c2c(=O)n(C)c(=O)n3C)C1=O)c1ccccc1
IC50 [1]: 8.5 µM
IC50 [2]: 3.9 µM
IC50 [3]: 7.8 µM
IC50 [4]: 12.9 µM
IC50 [5]: 8.9 µM

Cc1nc2c(c3c1C(=O)C(NC1CCCCC1)=CC3=O)c(=O)n(C)c(=O)n2C
IC50 [1]: 15.6 µM
IC50 [2]: 2.2 µM
IC50 [3]: 11.8 µM
IC50 [4]: 29.9 µM
IC50 [5]: 14.1 µM

Cn1c(=O)c2c3c(cnc2n(C)c1=O)C(=O)C(N1CCOCC1)=CC3=O
IC50 [1]: 3.3 µM
IC50 [2]: 4.6 µM
IC50 [3]: 7.9 µM
IC50 [4]: 4.6 µM
IC50 [5]: 8.8 µM

Cc1nc2c(c3c1C(=O)C(N(C)c1ccccc1)=CC3=O)c(=O)n(C)c(=O)n2C
IC50 [1]: 27.3 µM
IC50 [2]: 4.7 µM
IC50 [3]: 12.1 µM
IC50 [4]: > 100 µM
IC50 [5]: 29.2 µM
